Reference: ChEMBL document CHEMBL5046317, “Diminishing GSH-Adduct Formation of Tricyclic Diazepine-based Mutant IDH1 Inhibitors” (ACS Med Chem Lett, 2022)
Values after ≈ are worked out from the molar mass of the structure shown.

What was measured:
MOG-G-UVW = experiment: Antiproliferative activity against human MOG-G-UVW cells assessed as inhibition of cell proliferation incubated for 72 hrs by cell titer-Glo assay; assay type: functional, cell-based
P-gp (ABCB1) = P-gp (ABCB1) (Homo sapiens, UniProt P08183); experiment: Substrate activity at P-gp (unknown origin) transfected in LLC-PK1 cells expressing human MDR1 gene assessed as efflux ratio of permeability across basolateral to apical membrane at 0.1 uM; assay type: ADME, cell-based
P-gp (ABCB1), sequence (P08183 whole entry): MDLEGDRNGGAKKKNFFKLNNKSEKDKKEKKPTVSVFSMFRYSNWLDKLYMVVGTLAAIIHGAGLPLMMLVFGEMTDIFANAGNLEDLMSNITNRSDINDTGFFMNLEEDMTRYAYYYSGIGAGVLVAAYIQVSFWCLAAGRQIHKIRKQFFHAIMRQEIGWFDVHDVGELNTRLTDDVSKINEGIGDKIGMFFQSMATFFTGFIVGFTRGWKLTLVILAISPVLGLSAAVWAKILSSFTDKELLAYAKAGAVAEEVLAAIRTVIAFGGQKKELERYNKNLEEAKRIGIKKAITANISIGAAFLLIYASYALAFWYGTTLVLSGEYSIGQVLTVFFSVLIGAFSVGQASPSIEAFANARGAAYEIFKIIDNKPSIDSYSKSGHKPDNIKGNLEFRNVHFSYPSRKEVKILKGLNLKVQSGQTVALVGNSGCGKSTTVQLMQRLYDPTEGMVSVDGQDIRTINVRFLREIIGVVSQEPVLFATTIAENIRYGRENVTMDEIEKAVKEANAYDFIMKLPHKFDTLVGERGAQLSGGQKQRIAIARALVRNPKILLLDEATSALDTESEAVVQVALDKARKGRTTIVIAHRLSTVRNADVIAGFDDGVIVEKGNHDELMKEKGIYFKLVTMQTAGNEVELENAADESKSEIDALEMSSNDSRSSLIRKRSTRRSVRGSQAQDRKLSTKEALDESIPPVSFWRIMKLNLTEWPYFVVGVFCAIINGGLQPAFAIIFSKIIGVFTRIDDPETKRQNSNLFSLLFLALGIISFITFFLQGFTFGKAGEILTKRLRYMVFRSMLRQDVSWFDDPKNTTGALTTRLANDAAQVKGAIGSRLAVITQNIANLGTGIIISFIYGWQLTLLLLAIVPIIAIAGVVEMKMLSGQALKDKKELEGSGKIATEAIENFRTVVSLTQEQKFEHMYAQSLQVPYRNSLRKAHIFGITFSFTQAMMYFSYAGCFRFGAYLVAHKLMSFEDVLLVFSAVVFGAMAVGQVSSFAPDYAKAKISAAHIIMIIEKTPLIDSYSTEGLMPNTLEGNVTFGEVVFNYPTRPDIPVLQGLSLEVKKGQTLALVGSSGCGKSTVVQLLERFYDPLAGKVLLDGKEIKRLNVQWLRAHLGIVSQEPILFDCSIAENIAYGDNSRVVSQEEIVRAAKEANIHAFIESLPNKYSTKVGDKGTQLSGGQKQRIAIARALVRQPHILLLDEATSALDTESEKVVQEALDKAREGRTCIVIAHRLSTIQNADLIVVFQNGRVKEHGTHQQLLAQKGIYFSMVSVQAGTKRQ

[1] = Metabolic stability in human liver microsomes assessed as intrinsic clearance; assay type: ADME, Microsome; details: read-out: CLH
[2] = target: Isocitrate dehydrogenase [NADP] cytoplasmic (Homo sapiens, UniProt O75874, R132H); experiment: Inhibition of IDH1 R132H mutant (unknown origin) assessed as reduction in NADPH consumption using alpha-KG as substrate incubated for 60 mins by Kinase-GLO reagent based assay
Isocitrate dehydrogenase [NADP] cytoplasmic (Homo sapiens, UniProt O75874, R132H), sequence (O75874 2-414 R132H limits assumed): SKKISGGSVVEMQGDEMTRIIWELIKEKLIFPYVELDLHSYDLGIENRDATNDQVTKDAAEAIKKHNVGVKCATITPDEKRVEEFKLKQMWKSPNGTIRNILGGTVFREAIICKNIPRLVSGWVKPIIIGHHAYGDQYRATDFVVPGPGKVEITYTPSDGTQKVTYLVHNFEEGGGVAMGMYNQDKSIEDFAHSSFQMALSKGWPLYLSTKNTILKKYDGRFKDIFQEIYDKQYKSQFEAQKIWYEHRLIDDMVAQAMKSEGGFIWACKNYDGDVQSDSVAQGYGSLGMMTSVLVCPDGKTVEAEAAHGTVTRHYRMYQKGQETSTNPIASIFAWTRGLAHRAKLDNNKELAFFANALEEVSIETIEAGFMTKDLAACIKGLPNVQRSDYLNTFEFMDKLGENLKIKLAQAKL

[3] = Drug metabolism in dog liver microsomes assessed as glutathione-adduct formation measured after 60 mins in presence of NADPH; assay type: ADME, Canis lupus familiaris, Microsome; details: 1 h
[4] = system: P-gp (Mdr1) (Rattus norvegicus); experiment: Substrate activity at rat P-gp transfected in […]-MDR1 expressing Mdr1 gene assessed as efflux ratio of permeability across basolateral to apical membrane at 0.1 uM
[5] = target: T1, Nuclear receptor subfamily 1 group I member 2 (Homo sapiens, UniProt O75469); experiment: Inhibition of PXR (unknown origin)
T1 sequence (O75469 whole entry): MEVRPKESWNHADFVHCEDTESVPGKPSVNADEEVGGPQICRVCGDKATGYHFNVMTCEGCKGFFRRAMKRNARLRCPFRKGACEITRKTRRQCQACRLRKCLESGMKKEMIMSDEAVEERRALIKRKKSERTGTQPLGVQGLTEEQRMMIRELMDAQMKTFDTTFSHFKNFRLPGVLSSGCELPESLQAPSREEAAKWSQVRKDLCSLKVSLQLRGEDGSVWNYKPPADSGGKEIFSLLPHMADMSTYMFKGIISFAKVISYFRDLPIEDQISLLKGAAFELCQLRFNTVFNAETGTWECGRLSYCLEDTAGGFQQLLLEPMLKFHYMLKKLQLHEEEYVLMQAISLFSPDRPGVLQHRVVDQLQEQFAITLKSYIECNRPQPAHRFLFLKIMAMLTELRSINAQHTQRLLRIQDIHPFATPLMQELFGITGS

[6] = target: Isocitrate dehydrogenase [NADP] cytoplasmic (Homo sapiens, UniProt O75874); experiment: Inhibition of IDH1 (unknown origin)
Isocitrate dehydrogenase [NADP] cytoplasmic (Homo sapiens, UniProt O75874), sequence (O75874 whole entry): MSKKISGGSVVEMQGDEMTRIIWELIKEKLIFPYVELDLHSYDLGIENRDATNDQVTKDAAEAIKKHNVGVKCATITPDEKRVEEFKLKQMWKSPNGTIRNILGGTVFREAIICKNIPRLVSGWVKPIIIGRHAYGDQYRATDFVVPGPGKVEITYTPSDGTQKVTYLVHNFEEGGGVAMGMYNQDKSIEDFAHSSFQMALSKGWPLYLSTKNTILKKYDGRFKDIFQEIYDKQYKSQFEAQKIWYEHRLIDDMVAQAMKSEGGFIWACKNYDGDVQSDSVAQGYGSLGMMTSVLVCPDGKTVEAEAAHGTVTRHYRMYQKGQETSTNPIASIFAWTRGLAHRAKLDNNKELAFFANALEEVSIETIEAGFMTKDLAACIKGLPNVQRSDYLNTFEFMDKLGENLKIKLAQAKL

Cytochrome P450 3A4 = Cytochrome P450 3A4 (Homo sapiens, UniProt P08684); experiment: Inhibition of CYP3A4 (unknown origin); assay type: ADME
Cytochrome P450 3A4, sequence (P08684 whole entry): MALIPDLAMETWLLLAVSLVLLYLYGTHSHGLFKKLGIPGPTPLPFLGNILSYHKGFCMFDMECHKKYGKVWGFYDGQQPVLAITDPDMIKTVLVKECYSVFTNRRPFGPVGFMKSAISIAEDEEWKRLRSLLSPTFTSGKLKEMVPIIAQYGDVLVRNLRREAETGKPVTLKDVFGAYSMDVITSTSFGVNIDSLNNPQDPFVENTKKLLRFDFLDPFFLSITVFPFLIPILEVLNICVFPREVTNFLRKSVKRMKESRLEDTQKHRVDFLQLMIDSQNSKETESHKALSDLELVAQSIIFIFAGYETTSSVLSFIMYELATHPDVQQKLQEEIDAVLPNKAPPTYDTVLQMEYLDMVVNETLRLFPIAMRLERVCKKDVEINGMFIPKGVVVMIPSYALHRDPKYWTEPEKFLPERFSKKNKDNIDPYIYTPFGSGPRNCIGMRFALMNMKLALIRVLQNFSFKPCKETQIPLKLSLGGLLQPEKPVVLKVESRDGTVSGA

[7] = target: T2, Isocitrate dehydrogenase [NADP], mitochondrial (Homo sapiens, UniProt P48735); experiment: Inhibition of IDH2 (unknown origin)
T2 sequence (P48735 whole entry): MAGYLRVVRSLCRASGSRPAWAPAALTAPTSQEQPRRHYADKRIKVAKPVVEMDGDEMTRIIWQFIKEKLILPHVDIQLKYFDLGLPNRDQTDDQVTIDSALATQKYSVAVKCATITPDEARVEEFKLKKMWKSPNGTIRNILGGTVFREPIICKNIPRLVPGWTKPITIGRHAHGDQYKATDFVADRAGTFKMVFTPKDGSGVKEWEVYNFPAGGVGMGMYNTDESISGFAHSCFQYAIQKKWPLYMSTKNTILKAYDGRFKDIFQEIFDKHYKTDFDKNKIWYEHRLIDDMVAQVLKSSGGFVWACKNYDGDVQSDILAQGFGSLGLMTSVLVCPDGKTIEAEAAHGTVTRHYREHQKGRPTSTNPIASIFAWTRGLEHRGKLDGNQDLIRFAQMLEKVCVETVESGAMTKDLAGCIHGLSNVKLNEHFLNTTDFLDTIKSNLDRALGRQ

[8] = Half life in dog at 2 mg/kg, iv measured up to 24 hrs by LC-MS/MS analysis; assay type: ADME, organism-based, Canis lupus familiaris; details: in vivo
How it was run: (§1)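 Single-dose PK in rat and dog. Rat received 0.5 mg/kg IV and 1 mg/kg PO; dog received 2 mg/kg IV and 10 mg/kg PO. Parameters derived: terminal t1/2, Vd, clearance and oral bioavailability F.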

[9] = Volume of distribution in rat at 0.5 mg/kg, iv measured up to 24 hrs by LC-MS/MS analysis; assay type: ADME, organism-based; details: in vivo; how it was run: as §1
[10] = Volume of distribution in dog at 2 mg/kg, iv measured up to 24 hrs by LC-MS/MS analysis; assay type: ADME, organism-based, Canis lupus familiaris; details: in vivo; how it was run: as §1
[11] = Oral bioavailability in dog 10 mg/kg measured up to 24 hrs by LC-MS/MS analysis; assay type: ADME, organism-based, Canis lupus familiaris; details: in vivo; how it was run: as §1
[12] = Clearance in dog at 2 mg/kg, iv measured up to 24 hrs by LC-MS/MS analysis; assay type: ADME, organism-based, Canis lupus familiaris; details: in vivo; how it was run: as §1
[13] = Solubility of the compound at pH 7; assay type: physicochemical; details: buffer
[14] = Oral bioavailability in rat 1 mg/kg measured up to 24 hrs by LC-MS/MS analysis; assay type: ADME, organism-based; details: in vivo; how it was run: as §1
[15] = Solubility of the compound at pH 6.5; assay type: physicochemical; details: buffer
[16] = Clearance in rat at 0.5 mg/kg, iv measured up to 24 hrs by LC-MS/MS analysis; assay type: ADME, organism-based; details: in vivo; how it was run: as §1
[17] = Distribution coefficient, logD of compound at pH 7.4 by HPLC analysis; assay type: physicochemical; details: octanol/water
[18] = Half life in rat at 0.5 mg/kg, iv measured up to 24 hrs by LC-MS/MS analysis; assay type: ADME, organism-based; details: in vivo; how it was run: as §1
[19] = Permeability of the compound in pig LLC-PK1 cells expressing MDR1; assay type: ADME, cell-based, Sus scrofa; details: read-out: permeability
[20] = Solubility of the compound at pH 2; assay type: physicochemical; details: buffer

SMILES | efflux ratio at 0.1 µM (P-gp (ABCB1)) | CLint scaled [1] | IC50 [2] | IC50 (MOG-G-UVW) | other results
CC(C)O[C@H]1CC[C@H](C(=O)N2Cc3cccnc3Nc3ccc(N4CC5(CCCOC5)C4)cc32)CC1 | – | – | – | 119 nM | –
CC(C)O[C@H]1CC[C@H](C(=O)N2Cc3cccnc3Nc3cc(F)c(N4CC5CCC4CO5)cc32)CC1 (some centres not stated) | 2.5 | 124 mL/min/kg | – | 36.2 nM | –
CC(C)O[C@H]1CC[C@H](C(=O)N2Cc3cccnc3Nc3cnc(C4COCCO4)cc32)CC1 (some centres not stated) | 3.7 | 20 mL/min/kg | 181 nM | 581 nM | –
CC(C)O[C@H]1CC[C@H](C(=O)N2Cc3cncnc3Nc3ccc(N4C[C@@H]5C[C@H]4CO5)cc32)CC1 | 8.1 | 177 mL/min/kg | 197 nM | 810 nM | –
CC(C)O[C@H]1CC[C@H](C(=O)N2Cc3cccnc3Nc3ccc(C4COCCO4)cc32)OC1 (some centres not stated) | 1.1 | 34 mL/min/kg | – | 88.5 nM | Activity [3]: 7%
CC(C)O[C@H]1CC[C@H](C(=O)N2Cc3cccnc3Nc3cnn(CC4CCOCC4)c32)CC1 | – | – | 1390 nM | 5020 nM | –
CC(C)O[C@H]1CC[C@H](C(=O)N2Cc3cc(S(C)(=O)=O)cnc3Nc3ccc(N4CC5CCC4CO5)cc32)CC1 (some centres not stated) | – | – | 11200 nM | > 10000 nM | –
Cc1cnc2c(c1)CN(C(=O)[C@H]1CC[C@H](OC(C)C)CC1)c1cc(N3CC4CCC3CO4)ccc1N2 (some centres not stated) | 2.2 | – | 113 nM | 456 nM | –
CC(C)O[C@H]1CC[C@H](C(=O)N2Cc3cccnc3Nc3cnc(N4C[C@@H]5C[C@H]4CO5)cc32)CC1 | 6.6 | 64 mL/min/kg | 116 nM | 261 nM | –
CC(C)O[C@H]1CC[C@H](C(=O)N2Cc3cccnc3Nc3ccc(N4C[C@@H]5C[C@H]4CO5)cc32)CC1 | – | 34 mL/min/kg | – | 60.6 nM | –
O=C(C1CCc2ccccc2CC1)N1Cc2cccnc2Nc2ccc(N3CCOCC3)cc21 | 1.7 | 1500 mL/min/kg | > 50000 nM | 43 nM | IC50 [5]: 3200 nM; IC50 [6]: > 5000 nM; IC50 (Cytochrome P450 3A4): > 5000 nM
CC(C)O[C@H]1CC[C@H](C(=O)N2Cc3cccnc3Nc3ccc(N4CC5CCC4CO5)c(F)c32)CC1 (some centres not stated) | 3.1 | 210 mL/min/kg | – | 205 nM | –

Further lines, with some results ahead:

efflux ratio at 0.1 µM (P-gp (ABCB1)) | CLint scaled [1] | IC50 [2] | SMILES | IC50 (MOG-G-UVW) | other results
1.2 | 51 mL/min/kg | 4.9 nM | CC(C)O[C@H]1CC[C@H](C(=O)N2Cc3cc(F)cnc3Nc3ccc(-c4cnn(C)c4)cc32)OC1 | 18.3 nM | –
3.4 | 143 mL/min/kg | 25.3 nM | CC(C)O[C@H]1CC[C@H](C(=O)N2c3cc(N4C[C@@H]5C[C@H]4CO5)ccc3Nc3ncccc3C2C)CC1 (some centres not stated) | 88.6 nM | –
0.9 | 50 mL/min/kg | 24.4 nM | CC(C)O[C@H]1CC[C@H](C(=O)N2Cc3cc(F)cnc3Nc3ccc(C4COCCO4)cc32)OC1 (some centres not stated) | 56.9 nM | Activity [3]: 12%
1.4 | 22 mL/min/kg | 11 nM | CC(C)O[C@H]1CC[C@H](C(=O)N2Cc3cc(F)cnc3Nc3ccc(N4C[C@H]5CC[C@@H]4CO5)cc32)OC1 | 8.1 nM | –
2.9 | – | 21.2 nM | CC(C)O[C@H]1CC[C@H](C(=O)N2Cc3cc(F)cnc3Nc3ccc(N4CC5CCC4CO5)cc32)CC1 (some centres not stated) | 18.2 nM | –
3.6 | – | 11 nM | CC(C)O[C@H]1CC[C@H](C(=O)N2Cc3cccnc3Nc3ccc(N4CC5CCC4CO5)cc32)CC1 (some centres not stated) | 17.2 nM | –
– | – | 34.9 nM | CC(C)O[C@H]1CC[C@H](C(=O)N2Cc3cccnc3Nc3ccc(N4CCOCC4)cc32)CC1 | 64.4 nM | –
– | – | 28.7 nM | CC(C)O[C@H]1CC[C@H](C(=O)N2Cc3cc(Cl)cnc3Nc3ccc(N4CC5CCC4CO5)cc32)CC1 (some centres not stated) | 95.9 nM | efflux ratio at 0.1 µM [4]: 4.6
– | 21 mL/min/kg | 21.6 nM | CC(C)O[C@H]1CC[C@H](C(=O)N2Cc3cccnc3Nc3ccc(N4C[C@H]5CC[C@@H]4CO5)cc32)OC1 | 17.8 nM | IC50 [5]: 18000 nM; IC50 [6]: > 50000 nM; IC50 (Cytochrome P450 3A4): 1000 nM; IC50 [7]: > 50000 nM
– | – | 15.6 nM | COC1C[C@H]2CC[C@@H](C1)N2c1ccc2c(c1)N(C(=O)C1CCN(CC(F)(F)F)CC1)Cc1cccnc1N2 (some centres not stated) | 61 nM | –
1.2 | 58 mL/min/kg | 32.5 nM | CC(C)O[C@H]1CC[C@H](C(=O)N2Cc3cccnc3Nc3cc(F)c(C4COCCO4)cc32)OC1 (some centres not stated) | 53.6 nM | half-life [8]: 6 h; Vd [9]: 3.7 L/kg; Vd [10]: 5.1 L/kg; bioavailability [11]: 77%; clearance [12]: 26 mL/min/kg; solubility [13]: 123 µM (≈ 58 µg/mL); bioavailability [14]: 100%; solubility [15]: 154 µM (≈ 72.6 µg/mL); Activity [3]: 1%; clearance [16]: 69 mL/min/kg; logD [17]: 2.67; half-life [18]: 1.1 h; Papp [19]: 38.7 ×10⁻⁶ cm/s; solubility [20]: 143 µM (≈ 67.4 µg/mL)
1.4 | 92 mL/min/kg | 22.4 nM | CC(C)O[C@H]1CC[C@H](C(=O)N2Cc3nccnc3Nc3ccc(C4CCOCC4)cc32)CC1 | 146 nM | –
2.2 | 33 mL/min/kg | 8.7 nM | O=C(C1CCN(CC(F)(F)F)CC1)N1Cc2cc(F)cnc2Nc2ccc(N3C[C@@H]4C[C@H]3CO4)cc21 | 42.4 nM | –
